Data reported in PubChem BioAssay AID588478 (ICCB-Longwood Screening Facility, Harvard Medical School, 2011).
Screen size: about 330,000 compounds; about 1,100 (0.33%) were called active.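 How the source made its calls: active means mean inhibition over replicate wells above about 20% (limit read from the data); inactive means the rest.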 The list comes from a sample in which actives are over-represented; it also holds similar structures and randomly drawn compounds.

These molecules were tested against Ubiquitin carboxyl-terminal hydrolase isozyme L5 (Homo sapiens) (UniProt Q9Y5K5) (assay: proteasome-bound UCH37 DUB activity blockers – biochemical, Ub-AMC cleavage, fluorescence, primary screen (AID 588478;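 further: 0% = compound-free wells with enzyme and 100% = wells lacking proteasome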)). Conditions: purified proteasome/UCH37, Ub-AMC cleavage fluorescence; active compounds read high; concentration not given here.
Sequence of Ubiquitin carboxyl-terminal hydrolase isozyme L5 (Homo sapiens) (Q9Y5K5 whole entry, looked up): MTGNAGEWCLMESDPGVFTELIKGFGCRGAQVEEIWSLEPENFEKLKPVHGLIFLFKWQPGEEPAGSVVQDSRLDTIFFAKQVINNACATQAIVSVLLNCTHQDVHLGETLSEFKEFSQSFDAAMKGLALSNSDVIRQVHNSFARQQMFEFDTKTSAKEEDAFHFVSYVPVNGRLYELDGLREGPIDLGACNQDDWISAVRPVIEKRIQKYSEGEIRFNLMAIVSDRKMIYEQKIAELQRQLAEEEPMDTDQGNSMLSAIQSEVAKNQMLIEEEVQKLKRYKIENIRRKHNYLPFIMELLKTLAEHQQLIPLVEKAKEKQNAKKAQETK
Outline: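 Material: Human UCH37 enzyme supplied as purified proteasome complex | Schedule: 30 min preincubation with enzyme, 25 min cleavage at room temperature | Detection: AMC fluorescence 355/460 nm | Measure: % inhibition of Ub-AMC cleavage fluorescence | Controls: Wells without proteasome as full block, compound-free enzyme plus substrate as uninhibited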

inhibition, active:
O=C1/C(=C\Nc2ccccc2)CCN1c1ncccn1 21%
COc1ccc(Cn2nnc3c(=O)[nH]c(C4CCN(C(=O)c5ccccc5Cl)CC4)nc32)cc1 35.6%
O=C1NNC(c2ccccc2)=N/C1=C\c1ccc(Cl)cc1 21.1%
COc1cccc(C2/C(=C(/O)c3ccc(F)cc3)C(=O)C(=O)N2CCN(C)C)c1 (configuration not stated) 26.3%
COc1ccc(CCNC(=O)C2CCN(c3nn4c(=O)cc(C)nc4s3)CC2)cc1OC 27.9%
O=C(OCC(=O)N1CCN(c2ccccc2)CC1)c1ccc([N+](=O)[O-])s1 61.3%
N#CC(=C(O)CCl)c1nnc2n1CCCCC2 31.4%
CCSc1nc(C)nc2c1oc1ccccc12 22.4%
O=C1C(Cl)=C(Oc2ccccc2)C(=O)c2ccccc21 73.8%
O=c1ccc2c(-c3ccccc3S(=O)(=O)O)c3ccc(O)c(O)c3oc-2c1O 29%
O=C(NC1CCCC1)C(c1ccc(N2CCOCC2)cc1)N(C(=O)c1ccco1)c1ccccc1F (configuration not stated) 38.4%
CC[n+]1cc(C)ccc1/C=C/c1ccc(N(C)C)cc1 20.6%
O=C(O)C(c1ccccc1)N1C(=O)/C(=C\c2ccc(-c3cccc(Cl)c3)o2)SC1=S (configuration not stated) 37.5%
CCC(=O)Nc1ccc(C(=O)N2CCN(C(=O)c3ccco3)CC2)cc1 31.4%
Cc1[nH][nH]c(=O)c1C(c1ccc(-c2ccc(Cl)cc2)o1)c1c(C)[nH][nH]c1=O 42.6%
O=C1Nc2ccc([N+](=O)[O-])cc2C1=Nc1cccc(CO)c1 55.8%
O=C(c1ccc(-n2cnnn2)cc1)N1CCN(C(c2ccccc2)c2ccccc2)CC1 26.6%

inhibition, inactive:
COc1cc(OC)cc(C(=O)NN=Cc2ccoc2)c1 1.2%
Cn1nnnc1SCC(=O)N1CCN(C(c2ccccc2)c2ccccc2)CC1 2.55%
CCN1/C(=C\c2ccc3ccccc3[n+]2CC)Sc2cc(C)ccc21 4.94%
COc1ccc(Br)cc1C=Nn1c(COc2ccccc2)n[nH]c1=S 3.72%
CN(Cc1ccccc1)C(=O)c1cccc(C(=O)N(C)Cc2ccccc2)c1 0.499%
CC(=O)CC(CC(=O)NC1CCCCC1)c1ccccc1 (configuration not stated) 3.65%
COc1ccc(C2/C(=C(/O)c3ccccc3)C(=O)C(=O)N2c2ncccn2)cc1OC (configuration not stated) 7.11%
CC(C)(C)NN=Cc1cc(Cl)cc([N+](=O)[O-])c1O 6.29%
O=C(CNC(=O)c1cccc(Cl)c1)NN=Cc1cccnc1 3.41%
CN(C)c1nc(NN=Cc2c[nH]c3ccccc23)nc(N2CCOCC2)n1 5.58%
CC(CC(=O)Nc1ccc(Cl)cc1Cl)=NNC(=O)c1ccncc1 0.597%
CCC(C)C(C)=NNC(=O)c1ccc(COc2ccc(Cl)c(C)c2)cc1 (configuration not stated) 1.66%
Nc1nonc1C(=O)NN=Cc1ccc(-c2cccc([N+](=O)[O-])c2)o1 9.92%
C=CCN1C(=O)c2ccc(C(=O)N3CCC(C(=O)OCC)CC3)cc2C1=O -0.969%
CCCn1nc(Oc2nc(NC(C)C)nc(N(C)C)n2)ccc1=O 6.24%
Cc1ccc(S(=O)(=O)/N=S(\C)C(C)C)cc1 (configuration not stated) 0.621%
CCCOc1ccc(CNC(=O)C2CCN(c3nn4c(=O)cc(C)nc4s3)CC2)cc1 1.32%
CC(=NNc1ccccc1C(=O)O)c1cccs1 10.1%
Cc1cc(=O)n2nc(N3CCC(C(=O)Nc4c(F)c(F)c(F)c(F)c4F)CC3)sc2n1 -5.44%
CC(=O)NC1CCCN(O)C(=O)C=C(C)CCOC(=O)C(NC(C)=O)CCCN(O)C(=O)C=C(C)CCOC(=O)C(NC(C)=O)CCCN(O)C(=O)C=C(C)CCOC1=O (configuration not stated) -0.932%
S=c1[nH]nc(-c2cccc(Cl)c2)n1N=Cc1ccc(-c2ccccc2Br)o1 8%
O=C(/C=C/c1ccc(N2CCOCC2)cc1)c1ccccc1 -0.318%
CN(C)C=Nc1sc2c(c1C#N)CCC2 9.38%
CCC(=NNC(=O)Cc1ccc(Br)cc1)c1cccs1 0.706%
O=C1c2ccccc2NC(c2ccc(-c3cccc(Cl)c3)o2)N1O (configuration not stated) -14.2%
Cc1ccc(Cn2nnc3c(=O)[nH]c(C4CCN(S(=O)(=O)/C=C/c5ccccc5)CC4)nc32)cc1 0.769%
Cc1nn(C)c(C(=O)NN=Cc2cccnc2)c1Cl 1.1%
COc1cc(C=NN(C)C)ccc1OC(=O)c1cccs1 0.992%
Cc1ccc(NC(=O)Nc2cccnc2)cc1 0.429%
Cc1ccc(N2C(=O)CC(Sc3ncn[nH]3)C2=O)cc1 (configuration not stated) 5.88%
CCS(=O)(=O)C1=NSC2=NC(=O)/C(=C\c3cc(C)n(-c4cccc(OC)c4)c3C)C(=N)N21 -8.8%
CC(=NNc1ccccc1)c1c(O)cc(C)oc1=O 2.24%
C(=NNc1nc(N2CCOCC2)nc(N2CCOCC2)n1)c1cccnc1 2.78%
CC(C)(C)c1cc(=O)n2c(nc3ccccc32)[nH]1 -27.1%
C(=NNc1nc(-c2ccccc2)cs1)c1cccs1 -0.256%
Cn1cc([N+](=O)[O-])c(C(=O)NN=Cc2ccc([N+](=O)[O-])cc2)n1 11.9%
Cc1nnsc1C(=O)NN=Cc1ccccc1 -1.09%
COc1ccc(C(=O)COC(=O)c2ccc([N+](=O)[O-])s2)cc1OC 4.79%
O=C(NN=Cc1cc2cc3c(cc2nc1Cl)OCO3)c1ccncc1 -62.6%
Cn1cccc1/C=C1\SC(=S)N(NC(=O)c2ccc(Cl)cc2)C1=O 1.88%
CC(=NNC(=O)c1ccc2c(c1)OCO2)c1ccc(O)cc1 3.15%
O=C(NN=Cc1ccc(O)cc1)c1csc2ccccc12 3.7%
CC(=NNC(=O)c1nnn(-c2nonc2N)c1CSc1ccc(Cl)cc1)c1ccco1 0.0783%
O=C(c1ccc2c(c1)OCO2)N1CCN(C(=O)c2ccco2)CC1 0.962%
CC(=O)n1cc(C=NNC(=O)c2ccc(Cl)cc2)c2ccccc21 2.16%
CSc1cc(C=NO)c(SC)s1 3.15%
CC(=NNC(=O)c1cccs1)c1ccc(NC(=O)COc2ccc(Cl)cc2)cc1 -42%
O=S1(=O)CCC(=NNc2ccc(C(F)(F)F)cn2)c2cc(F)ccc21 0.609%
O=C(NN=Cc1ccc(-c2ccccc2[N+](=O)[O-])o1)C1COc2cc3ccccc3cc2O1 (configuration not stated) 7.82%
CC(OC(=O)c1ccc(Cl)cc1O)C(=O)NCCC1=CCCCC1 (configuration not stated) -2.32%
Cc1cc(C(=O)NN=C2CC(=O)CC(C)(C)C2)c2ccccc2n1 6.67%
CC(C)(C)c1ccc(C=NNC(=S)Nc2cccnc2)cc1 2.4%
CCOC(=O)c1c(C)nc(-c2ccccc2)nc1NC(=O)C(C)C 2.52%
CC(C)(C)c1ccc(OCc2ccc(C(=O)NN=C3CC4CC=CC34)cc2)cc1 (configuration not stated) 2.62%
CC(=N/N=C1/NC(=O)C(CC(=O)NCc2ccccc2)S1)C(C)C (configuration not stated) 3.63%
CC(C)COc1ccc(C(=O)OCC(=O)NCCC2=CCCCC2)cc1 1.87%
COc1ccccc1C=NNc1cc(C)nc2ccc(C)cc12 -45.9%
O=C(NN=Cc1cccs1)c1cc(-c2ccc(Cl)s2)[nH]n1 4.08%
CC(CC(=O)NCCc1ccccc1)=NNC(=O)COc1ccc(Br)cc1 3.08%
CCN(CC)CCn1c2ccc(Cl)cc2c2nc(C)sc21 7.52%
CCOC(=O)c1cccc(NC(=O)CCOc2ccccc2)c1 0.512%
CC(C)N(C(=O)CSc1nc(COc2ccccc2)nc2ccccc12)C(C)C 2.03%
COc1ccc(C=NNc2nncn2N)cc1Br 14.1%
Cc1cc(C)n2nc(C(=O)NN=Cc3cccc(Cl)c3)nc2n1 4.88%
CC(=NNC(=O)Cc1c[nH]c2ccccc12)c1ccc2ccccc2c1 -2.68%
CCOC(=O)c1c(N=CC2=C(O)CC(C)(C)CC2=O)sc(C)c1C -1.87%
COC(=O)c1ccccc1-c1ccc(C=NNC(N)=O)o1 -17.5%
O=C(CNC(=O)c1ccncc1)NN=Cc1cccc([N+](=O)[O-])c1 1.21%
O=C(NN=Cc1sc(N2CCCCC2)nc1-c1cccs1)C1CC1 -4.87%
CCOC(=O)C1=C(C)N=c2sc(=Cc3ccncc3)c(=O)n2C1c1ccc2c(c1)OCO2 (configuration not stated) -0.871%
